Measured values published in ChEMBL document CHEMBL2034956, “Bioactive diterpenes from Callicarpa longissima” (J Nat Prod, 2012).
≈ marks a conversion by molar mass, not a printed value.

Assays:
Type in all cases: functional, cell-based
[1] = Antiinflammatory activity in human neutrophils assessed as inhibition of FMLP/CB-induced superoxide-anion generation incubated for 5 mins prior to FMLP/CB-challenge measured after 10 mins by spectrophotometry; conditions: Neutrophil
How it was run: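 Human neutrophils isolated by dextran sedimentation and Ficoll centrifugation. Superoxide anion measured as superoxide dismutase-inhibitable reduction of ferricytochrome c.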

[2] = Antiinflammatory activity in human neutrophils assessed as inhibition of FMLP/CB-induced elastase release using Meo-Suc-Ala-Ala-Pro-Val-p-nitroanilide as substrate incubated for 5 mins prior to FMLP/CB-challenge by spectrophotometry; conditions: Neutrophil
How it was run: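 Human neutrophils isolated by dextran sedimentation and Ficoll centrifugation before elastase release measurement.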

PC-3 = assay: Antiproliferative activity against human PC3 cells after 48 hrs by SRB assay; conditions: PC-3, 48 h
How it was run: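 Cells seeded in RPMI 1640 with 5% fetal bovine serum at 37 °C, 5% CO2. After 24 h, two plates per line TCA-fixed as time-zero reference. Compound added, then 48 h further incubation at 37 °C. Cold TCA fixation, 0.4% w/v sulforhodamine B in 1% acetic acid for 10 min, acetic acid washes, dye solubilized in 10 mM Trizma base, absorbance 515 nm. IC50 is 50% absorbance reduction versus untreated cells.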

| SMILES | IC50 [1] | IC50 [2] | IC50 (PC-3) |
| --- | --- | --- | --- |
| COc1ccc(-c2oc3cc(OC)c(OC)c(O)c3c(=O)c2OC)cc1OC [ARTEMETIN] | > 10 mg/L | > 10 mg/L | – |
| CC1=CC(=O)[C@H]2C(C)(C)CCC[C@]2(C)[C@H]1CC/C(C)=C/C(=O)O [CALLILONGISIN D] | 5.09 mg/L (≈ 16 µM) | > 10 mg/L | > 10 mg/L |
| COc1ccc(-c2oc3cc(OC)c(OC)c(O)c3c(=O)c2OC)cc1 | > 10 mg/L | > 10 mg/L | – |
| C=C1C[C@@H](O)[C@H]2C(C)(C)CCC[C@]2(C)[C@H]1CC/C(C)=C/C(=O)O | > 10 mg/L | > 10 mg/L | – |
| C=C(C)[C@@H]1CCC2=C[C@]3(C(C)C)CC[C@]2(OO3)[C@@]1(C)CCC(=O)O (relative stereo) | 3.14 mg/L (≈ 9.39 µM) | 4.66 mg/L (≈ 13.9 µM) | > 10 mg/L |
| C=C(C)[C@@H]1CCC2=C[C@](O)(C(C)C)CC[C@@]23OC(=O)CC[C@@]13C (relative stereo) | > 10 mg/L | > 10 mg/L | – |
| C=C1CC[C@H]2C(C)(C)C(=O)CC[C@]2(C)[C@H]1CC/C(C)=C/C(=O)O | 9.31 mg/L (≈ 29.2 µM) | > 10 mg/L | > 10 mg/L |
| C[C@H]1[C@H](C)CC[C@]2(C(=O)O)CC[C@]3(C)C(=CC[C@@H]4[C@@]5(C)CC[C@H](O)C(C)(C)[C@@H]5CC[C@]43C)[C@H]12 [URSOLIC ACID] | 2.79 mg/L (≈ 6.11 µM) | 5.21 mg/L (≈ 11.4 µM) | > 10 mg/L |
| CC(C)c1ccc2c(c1)CC[C@@H](C(C)(C)O)[C@]2(C)CCC(=O)O (relative stereo) | > 10 mg/L | > 10 mg/L | – |
